What was measured:
[1] = target: T1, Ileal sodium/bile acid cotransporter (Homo sapiens, UniProt Q12908); assay: In vitro inhibition of ASBT mediated uptake of [14C]taurocholate (5 uM) in baby hamster cells expressing human IBAT; format: cell-based
T1 sequence (Q12908 whole entry): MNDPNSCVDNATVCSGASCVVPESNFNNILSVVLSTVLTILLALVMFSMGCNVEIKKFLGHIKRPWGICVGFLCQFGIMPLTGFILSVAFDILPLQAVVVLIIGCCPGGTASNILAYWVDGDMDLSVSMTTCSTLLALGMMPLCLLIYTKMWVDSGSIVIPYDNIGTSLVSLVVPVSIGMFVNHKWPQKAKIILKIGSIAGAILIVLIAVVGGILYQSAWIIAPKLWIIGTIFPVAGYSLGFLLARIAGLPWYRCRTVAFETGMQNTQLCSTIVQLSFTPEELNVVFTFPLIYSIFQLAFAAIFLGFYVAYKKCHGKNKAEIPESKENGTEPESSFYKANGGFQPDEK

[2] = Amount (dissolved in aqueous Tween-80) in bile of rat was determined by fecal bile acid content for 45 min in a 37 degree C; format: ADME, tissue-based, Feces; design: concentration or dose not given beside the values; conditions: in vivo, 0.75 h
How it was run: (§1)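 Male Wistar rats (275–300 g) were gavaged once each morning for 4 days at 5, 0.2 or 0.04 mpk in aqueous 0.2% (v/v) Tween-80 (2 mL/kg). Feces from the final 48 h were homogenized in twice their weight of water. Homogenate was diluted in butanol/water (2:0.6), extracted 45 min at 37 °C, centrifuged, and bile acids (μmol/day) measured enzymatically. Scores compared against a reference analogue at 0.04 mg/kg.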

[3] = Efficacy to increase fecal bile acid excretion; + is more efficacious; format: ADME, tissue-based, Feces; conditions: rat; how it was run: as §1
[4] = Efficacy to increase fecal bile acid excretion; ++ is even more effective; format: ADME, tissue-based, Feces; conditions: rat; how it was run: as §1
[5] = Maximum biliary concentration (dissolved in aqueous Tween-80) was determined on intragastric administration at 5-0.04 mg/kg in […] of rat gavage model; format: ADME, organism-based, Bile; design: dose 0.04 mg/kg, route […]; conditions: […] (blood), po
[6] = Maximum biliary concentration (dissolved in aqueous Tween-80) was determined on intragastric administration at 5-0.04 mg/kg in portal vein of rat gavage model; format: ADME, organism-based, Bile; design: dose 0.04 mg/kg, route […]; conditions: po

Row | SMILES | IC50 [1] [nM] | Activity [2] [%] | Efficacy [3] | Efficacy [4] | Cmax [5] [ng/mL] | Cmax [6] [ng/mL]
1 | CCCCC1(CCCC)CS(=O)(=O)c2ccc(N(C)C)cc2[C@@H](c2ccc(OCc3cccc(CN(CC(=O)O)CC(=O)O)n3)cc2)[C@H]1O | 4 | 0.17 | More efficacious than analogue 2 |  |  | 
2 | CCCCC1(CCCC)CS(=O)(=O)c2ccc(N(C)C)cc2[C@@H](c2ccc(OCc3ccc(CN(CC(=O)O)CC(=O)O)cc3)cc2)[C@H]1O |  | 0.12 |  |  |  | 
3 | CCCCC1(CCCC)CS(=O)(=O)c2ccc(N(C)C)cc2[C@@H](c2ccc(OCC(=O)NCC(=O)O)cc2)[C@H]1O |  | 7.14 | More efficacious than analogue 2 |  |  | 
4 | CCCCC1(CCCC)CS(=O)(=O)c2ccc(N(C)C)cc2[C@@H](c2ccc(OCc3cc[n+](C)cc3)cc2)[C@H]1O | 0.75 | 0.03 | More efficacious than analogue 2 |  |  | 
5 | CCCCC1(CCCC)CS(=O)(=O)c2ccc(N(C)C)cc2[C@@H](c2ccc(OCc3ccc(C[n+]4ccccc4)cc3)cc2)[C@H]1O | 1 | 0.03 |  | Even more effective |  | 
6 | CCCCC1(CCCC)CS(=O)(=O)c2ccc(N(C)C)cc2[C@@H](c2ccc(OCC(=O)O)cc2)[C@H]1O | 27 | 15.04 |  |  | 960 | 
7 | CCCCC1(CCCC)CS(=O)(=O)c2ccc(N(C)C)cc2[C@@H](c2ccc(OCCC[N+]34CCN(CC3)CC4)cc2)[C@H]1O |  | 0.21 | More efficacious than analogue 2 |  |  | 
8 | CCCCC1(CCCC)CS(=O)(=O)c2ccc(N(C)C)cc2[C@@H](c2ccc(OCCCCCN(CC(=O)O)CC(=O)O)cc2)[C@H]1O | 2.3 | 0.24 | More efficacious than analogue 2 |  |  | 
9 | CCCCC1(CCCC)CS(=O)(=O)c2ccc(N(C)C)cc2[C@@H](c2ccc(OCCCC[N+]34CCN(CC3)CC4)cc2)[C@H]1O |  | 0.12 | More efficacious than analogue 2 |  |  | 
10 | CCCCC1(CCCC)CS(=O)(=O)c2ccc(N(C)C)cc2[C@@H](c2ccc(OCCCCC(=O)O)cc2)[C@H]1O | 8.5 | 3.3 |  | Even more effective | 5100 | 1100
11 | CCCCC1(CCCC)CS(=O)(=O)c2ccc(N(C)C)cc2[C@@H](c2ccc[n+](C)c2)[C@H]1O (racemic) | 220 |  |  |  |  | 
12 | CCCCC1(CCCC)CS(=O)(=O)c2ccc(N(C)C)cc2[C@@H](c2ccncc2)[C@H]1O (racemic) | 8 |  |  |  |  | 
13 | CCCCC1(CCCC)CS(=O)(=O)c2ccc(N(C)C)cc2[C@@H](c2ccc(OCc3ccc(C[N+]45CCN(CC4)CC5)cc3)cc2)[C@H]1O [MARALIXIBAT] |  | 0.11 | More efficacious than analogue 2 |  |  | 
